A selection: hits, their analogues and other compounds. The true share with any hit is near 2.2%.
M5 PAM: positive allosteric modulators of human muscarinic M5 receptor. AID 624038. activation, % at 3 µM. CHO-K1 hM5, Fluo-8 calcium, ACh EC20 PAM; 0% = ACh EC20, 100% = ACh EC100. 360,000 tested, 0.3% active;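 active = activation above the run cutoff, the mean activation of all test compounds plus 3 SD, cut at about 18% in these data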
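System: CHO-K1 hM5 cells. Reagent: acetylcholine, EC20 level. Compound dosing: single dose, 3 µM nominal final test concentration. Timing: Post-acetylcholine fluorescence recording 140 s. Detection: Fluo-8 calcium fluorescence. Read-out: % activation, ACh-normalized. Benchmarks: ACh EC20 and EC100 wells. Repeats: singlicate, one well per test compound.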
CHRM5 antagonist: blocks acetylcholine activation of human M5 receptor | P08912 | CHO-hM5 cells, Fluo-8 calcium fluorescence, ACh EC80 | inhibition, % at 3 µM | 360,000 tested, 0.59% active;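 active = inhibition above a per-plate cutoff, the mean of that plate's test compounds plus 3 SD, cut at about 27% in these data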;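 note: 0% = acetylcholine EC80 with DMSO and 100% = DMSO without agonist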
CHRM1 PAM: positive allosteric modulators of human M1 muscarinic receptor; P11229; CHO-K1 hM1, Fluo-8 calcium fluorescence, ACh EC20; 0% = ACh EC20, 100% = maximal ACh; activation, % at 3 µM; 360,000 tested, 0.088% active; AID 588819; in the data active = activation above about 19%, passing the limit was not always enough
CHRM5 agonist: CHRM5 agonism in calcium assay | AID 624037 | 360,000 tested, 0.19% active | CHO-K1 hM5 cells, Fluo-8 calcium fluorescence; 0% DMSO wells, 100% maximal acetylcholine response | activation, % at 3 µM;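 active = activation above the run's mean over test compounds plus 3 SD, cut at about 23% in these data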;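 note: signal is peak over basal fluorescence ratio across the kinetic read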
CHRM1 agonist: agonists of human M1 muscarinic receptor; P11229; CHO-K1 hM1, Fluo-8 calcium fluorescence, agonist mode; 0% DMSO, 100% acetylcholine EC100; activation, % at 3 µM; 360,000 tested, 0.33% active;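 active = activation above the run's mean compound activation plus 3 SD, cut at about 16% in these data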;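 note: peak over basal fluorescence ratio within a 140 s kinetic read after compound addition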
M1 antag: blocks human M1 muscarinic receptor. CHO-K1 hM1, Fluo-8 calcium fluorescence, ACh EC80 antagonist. inhibition, % at 3 µM. 360,000 tested, 1.3% active. AID 588852;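 active = percent inhibition above its own plate's cutoff, namely the mean of that plate's compound wells plus 3 SD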;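 note: peak over basal fluorescence ratio during 140 s after agonist addition; 0% = ACh EC80 plus DMSO and 100% = DMSO alone without agonist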
An asterisk follows results filed as active.

SMILES | M5 PAM | CHRM5 antagonist | CHRM1 PAM | CHRM5 agonist | CHRM1 agonist | M1 antag
CCN(Cc1ccccc1)C(=O)c1ccc(C(=O)N(CC)Cc2ccccc2)cc1 | -9 | 28* | -4 | -3 | -4 | 4
COc1ccc(NC(=O)C23CC4CC(C2)CC(c2ccc(C)cc2)(C4)C3)cc1 | -2 | -4 | 2 | 1 | -10 | -3
CCOc1ccc(OCCC(=O)Nc2ccc(F)cc2C)cc1 | 4 | -1 | 9 | -8 | -10 | -13
Cc1ccc(C(=O)Cn2nc(C)c([N+](=O)[O-])c2C)c(C)c1 | 9 | -3 | 5 | -11 | -6 | -2
O=C(NCc1ccc(F)cc1)C(c1ccccc1)N(C(=O)c1csnn1)c1ccccc1 (stereo unspecified) | -10 | 17 | -20 | -2 | -9 | 29*
COc1ccc(C(C(=O)NC2CCCC2)N(Cc2ccco2)C(=O)c2snc(C(N)=O)c2N)cc1OC (stereo unspecified) | 3 | -2 | -7 | 1 | -2 | 12
Cc1ccccc1NC(=O)c1ccc(C)c(S(=O)(=O)NCc2cccnc2)c1 | -6 | -4 | 10 | 4 | 22* | -6
CCN(CC)CCNC(=O)c1ccc(NC(=O)c2ccc(C(=O)c3ccccc3)cc2)cc1 | -9 | 8 | -14 | -11 | -8 | 12
CC(C)(C)OC(=O)NCCCCCNC(=O)c1nc[nH]c1C(=O)NCC(=O)OCc1ccccc1 | -38 | 20 | -20 | 3 | 1 | 39*
COc1ccc(-c2cc(C(=O)N(C)Cc3cccc(OC)c3OC)c3ccccc3n2)cc1OC | -11 | 16 | -8 | 0 | -3 | 13
CCc1ccc(OCC(=O)Nc2ccncc2)c(Br)c1 | -21 | 12 | -5 | 4 | 0 | 13
Cc1ccc(NC(=O)C2CCCN(S(=O)(=O)c3cccc4nonc34)C2)cc1 (stereo unspecified) | -5 | 29* | 2 | -2 | -2 | -4
COc1ccc(Cn2c(-c3ccc(OC)cc3)n[nH]c2=S)cc1 | -4 | 16 | 11 | -3 | -4 | -18
Cc1ccc2c(C(=O)CN3CCOCC3)c(C)[nH]c2c1 | 25* | -12 | 7 | 2 | -4 | -3
COc1ccc(NC(=O)c2cc3ccccc3cc2OC)cc1OC | -4 | 8 | 2 | -3 | -5 | -12
Cc1ccc(NC(=O)N2CCC(NC(=O)C(C)(C)C)CC2)cc1 | 42* | 0 | 3 | -5 | 1 | -1
CC(=O)Nc1ccc(SCCC2CCCCN2C)cc1 (stereo unspecified) | 1 | -2 | -19 | -5 | -12 | 25*
CCCN(Cc1ccc(N(C)C)cc1)CC1CC1 | 0 | 2 | -11 | -4 | -6 | -1
O=C(c1ccncc1)N1N=C(C2CCCCC2)CC1(O)C(F)(F)F (stereo unspecified) | 2 | -1 | -31 | -9 | -13 | 37*
COC(=O)CCCCCCCCCCN1CCCCC1 | -6 | -1 | -24 | -9 | -8 | 27*
Cn1c(=O)c2c(nc(NNC(=O)C(F)(F)F)n2C)n(C)c1=O | 0 | 3 | 10 | -1 | -2 | -8
CCN(CC)S(=O)(=O)c1ccc(OCC2CCCCO2)c([N+](=O)[O-])c1 (stereo unspecified) | 2 | -2 | -7 | -3 | -5 | 7
Cc1cccc(N(C(=O)c2snc(C(N)=O)c2N)C(C)C(=O)NCC2CCCO2)c1 (stereo unspecified) | -2 | 5 | 7 | -1 | -3 | -4
CCCOc1cc(N(CC)CC)ccc1/C=C(/C#N)c1nc2ccc(C)cc2[nH]1 | -19 | 56* | -12 | 39* | 11 | 39*
COC(=O)c1cccc(C23CC4(C2)[C@H](CN(C)[C@@H]4c2ccccc2)C3c2ccccc2)c1 (stereo partly specified) | -25 | 2 | -39 | -9 | -14 | 64*
COc1cc(C(=O)OCC(=O)Nc2ccc3c(c2)OC(F)(F)O3)ccc1OCc1c(C)noc1C | 32* | -3 | 8 | -4 | -1 | -7
CC(=O)C1=CCC(c2ccc(Br)cc2)N(S(=O)(=O)c2ccc(C)cc2)C1 (stereo unspecified) | -8 | -1 | -24 | -2 | -9 | 37*

High-throughput results from PubChem BioAssay.
